Each structure is given as a SMILES string. Active and inactive are the calls of the source. No cut-off for these calls is given here.

From ChEMBL document CHEMBL5705905, “Pharmacological targeting of kinases MST1 and MST2 augments tissue repair and regeneration” (Sci Transl Med, 2016) come the findings set out here.

Data set [1] addresses Serine/threonine-protein kinase 3 (Homo sapiens, UniProt Q13188, D109A).
For data set [2], the target named is Protein kinase C epsilon type (Homo sapiens) (UniProt Q02156). Nature of the data set: Inhibition of PRKCE (unknown origin) assessed as remaining activity at 1 uM by Kinome scan method relative to control.
For data set [3], the target named is 5'-AMP-activated protein kinase catalytic subunit alpha-2 (Homo sapiens) (UniProt P54646). In words: Inhibition of AMPK-alpha2 (unknown origin) assessed as remaining activity at 1 uM by Kinome scan method relative to control. Summed up:
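Active-site-dependent competition-binding (KINOMEscan) panel of 468 kinases, test compound at 1 μM (from a 10 mM DMSO stock). Read-out is ctrl% = (test signal − positive control signal)/(negative control signal − positive control signal) × 100. DMSO is the negative control (100%) and a control compound is the positive control (0%). Lower ctrl% means tighter binding.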

The test system of data set [4] is Mast/stem cell growth factor receptor Kit (Homo sapiens), P10721 [D816H]. In words: Inhibition of KIT D816H mutant (unknown origin) assessed as remaining activity at 1 uM by Kinome scan method relative to control.
For data set [5], the target named is Phosphatidylinositol 4-phosphate 5-kinase type-1 alpha (Homo sapiens) (UniProt Q99755). Nature of the data set: Inhibition of PIP5K1A (unknown origin) assessed as remaining activity at 1 uM by Kinome scan method relative to control.
Chain of Phosphatidylinositol 4-phosphate 5-kinase type-1 alpha (Homo sapiens) (Q99755 whole entry, canonical isoform): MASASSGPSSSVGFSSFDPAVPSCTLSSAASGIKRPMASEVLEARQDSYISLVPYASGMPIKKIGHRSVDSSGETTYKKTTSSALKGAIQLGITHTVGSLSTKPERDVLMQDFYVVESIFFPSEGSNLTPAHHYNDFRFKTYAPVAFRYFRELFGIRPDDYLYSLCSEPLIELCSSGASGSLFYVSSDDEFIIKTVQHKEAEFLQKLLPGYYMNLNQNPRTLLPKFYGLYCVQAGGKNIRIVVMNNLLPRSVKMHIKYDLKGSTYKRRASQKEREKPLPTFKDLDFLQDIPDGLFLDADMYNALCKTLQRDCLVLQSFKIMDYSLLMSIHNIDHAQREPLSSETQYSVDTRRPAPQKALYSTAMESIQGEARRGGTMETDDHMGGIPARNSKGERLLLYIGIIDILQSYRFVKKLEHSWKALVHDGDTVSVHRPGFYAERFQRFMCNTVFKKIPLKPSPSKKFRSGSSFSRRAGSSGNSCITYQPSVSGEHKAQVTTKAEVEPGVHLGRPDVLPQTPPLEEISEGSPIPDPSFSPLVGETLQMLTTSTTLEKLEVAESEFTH
Data set [6] has as its target Casein kinase I isoform gamma-2 (Homo sapiens) (UniProt P78368). Nature of the data set: Inhibition of CSNK1G2 (unknown origin) assessed as remaining activity at 1 uM by Kinome scan method relative to control. The method, boiled down:
(§1)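 Active-site-dependent competition-binding profiling (KINOMEscan) at 1 μM against a 468-kinase panel; compound supplied from a 10 mM DMSO stock. Read-out is ctrl% = (test signal − positive control signal)/(negative control signal − positive control signal) × 100. DMSO is the negative control (100%) and a control compound the positive control (0%). Lower ctrl% means tighter binding.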

Data set [7] concerns the target Myosin-IIIb (Homo sapiens) (UniProt Q8WXR4). In words: Inhibition of MYO3B (unknown origin) assessed as remaining activity at 1 uM by Kinome scan method relative to control.
For data set [8], the target named is Rho-associated protein kinase 2 (Homo sapiens) (UniProt O75116). In words: Inhibition of ROCK2 (unknown origin) assessed as remaining activity at 1 uM by Kinome scan method relative to control.
Chain of Rho-associated protein kinase 2 (Homo sapiens) (O75116 whole entry, looked up): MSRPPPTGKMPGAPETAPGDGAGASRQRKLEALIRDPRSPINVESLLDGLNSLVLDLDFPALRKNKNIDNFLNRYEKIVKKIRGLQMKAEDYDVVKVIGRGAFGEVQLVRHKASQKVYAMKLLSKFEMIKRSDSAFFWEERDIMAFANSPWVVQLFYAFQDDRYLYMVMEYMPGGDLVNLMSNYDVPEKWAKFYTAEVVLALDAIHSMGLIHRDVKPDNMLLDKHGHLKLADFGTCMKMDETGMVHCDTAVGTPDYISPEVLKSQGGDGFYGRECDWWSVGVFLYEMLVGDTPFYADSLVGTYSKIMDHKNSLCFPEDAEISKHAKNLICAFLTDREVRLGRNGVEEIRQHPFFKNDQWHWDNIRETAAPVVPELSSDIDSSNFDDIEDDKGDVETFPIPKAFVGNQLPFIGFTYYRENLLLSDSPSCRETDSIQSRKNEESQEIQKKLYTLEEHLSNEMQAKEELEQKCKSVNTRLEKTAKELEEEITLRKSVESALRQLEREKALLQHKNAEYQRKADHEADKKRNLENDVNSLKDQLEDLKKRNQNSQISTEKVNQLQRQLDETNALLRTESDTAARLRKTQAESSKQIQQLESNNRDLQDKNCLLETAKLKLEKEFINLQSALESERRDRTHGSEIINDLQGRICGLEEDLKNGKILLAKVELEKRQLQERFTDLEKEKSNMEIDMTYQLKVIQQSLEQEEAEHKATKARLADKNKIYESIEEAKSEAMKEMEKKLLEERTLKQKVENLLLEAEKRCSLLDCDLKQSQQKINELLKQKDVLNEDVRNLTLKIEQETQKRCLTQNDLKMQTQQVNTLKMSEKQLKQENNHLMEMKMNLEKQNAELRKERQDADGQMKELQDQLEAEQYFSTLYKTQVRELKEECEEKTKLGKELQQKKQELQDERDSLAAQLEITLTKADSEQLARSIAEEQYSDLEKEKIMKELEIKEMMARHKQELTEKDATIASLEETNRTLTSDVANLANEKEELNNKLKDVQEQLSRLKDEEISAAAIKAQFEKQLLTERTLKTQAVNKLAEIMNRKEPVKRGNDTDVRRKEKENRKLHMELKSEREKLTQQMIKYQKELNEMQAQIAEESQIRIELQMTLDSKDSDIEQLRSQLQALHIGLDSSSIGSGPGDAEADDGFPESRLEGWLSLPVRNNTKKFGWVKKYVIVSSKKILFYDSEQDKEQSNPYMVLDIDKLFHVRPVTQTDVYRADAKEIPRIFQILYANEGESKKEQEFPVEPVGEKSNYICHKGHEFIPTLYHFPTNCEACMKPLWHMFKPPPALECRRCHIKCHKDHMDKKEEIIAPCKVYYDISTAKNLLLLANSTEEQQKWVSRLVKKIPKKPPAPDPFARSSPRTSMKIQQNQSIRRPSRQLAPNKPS
Data set [9] addresses Serine/threonine-protein kinase TAO3 (Homo sapiens, UniProt Q9H2K8). In words: Inhibition of TAOK3 (unknown origin) in presence of ATP by enzymatic assay.
The target of data set [10] is Serine/threonine-protein kinase TAO1 (Homo sapiens) (UniProt Q7L7X3). Nature of the data set: Inhibition of TAOK1 (unknown origin) assessed as remaining activity at 1 uM by Kinome scan method relative to control.
Data set [11] has as its system Mus musculus. In words: Protection against CCl4-induced mouse assessed as low dead cells at 1 mg/kg, ip administration daily for 10 days by TUNEL staining. The class given is functional, organism-based. As to conditions: Liver, time 10.0 day.
Data set [12] has as its target Cyclin-dependent kinase 11A (Homo sapiens) (UniProt Q9UQ88). In words: Inhibition of CDC2L2 (unknown origin) assessed as remaining activity at 1 uM by Kinome scan method relative to control. The method, boiled down:
as §1

For data set [13], the system named is Mus musculus. Nature of the data set: Protection against Mst1fl/fl Mst2fl/fl-Alb-Cre double knockout mouse assessed as Ki67-positive cells at 1 mg/kg, ip administrated twice a day for 2 days measured after 36 hrs by immunohistochemical staining. The class given is functional, organism-based. As to conditions: Liver, time 2.0 day.
Data set [14] deals with Receptor-type tyrosine-protein kinase FLT3 (Homo sapiens), P36888 [D835Y]. In words: Inhibition of FLT3 D835Y mutant (unknown origin) assessed as remaining activity at 1 uM by Kinome scan method relative to control.
The target of data set [15] is Ribosomal protein S6 kinase alpha-2 (Homo sapiens) (UniProt Q15349). Nature of the data set: Inhibition of N-terminal kinase domain RSK3 (unknown origin) assessed as remaining activity at 1 uM by Kinome scan method relative to control.
In data set [16] the target is Mitogen-activated protein kinase kinase kinase 9 (Homo sapiens) (UniProt P80192). Nature of the data set: Inhibition of MLK1 (unknown origin) assessed as remaining activity at 1 uM by Kinome scan method relative to control.
The target in data set [17] is Ribosomal protein S6 kinase alpha-4 (Homo sapiens) (UniProt O75676). In words: Inhibition of N-terminal kinase domain RPS6KA4 (unknown origin) assessed as remaining activity at 1 uM by Kinome scan method relative to control.
Data set [18] can be described thus: Acute toxicity in wild-type mouse assessed as cell proliferation in colon at 3 mg/kg,ip administrated daily for 7 days by Ki67 staining. In kind it is organism-based. The settings on record: in vivo, 168 h, time 7 day. The method, boiled down:
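Wild-type mice received vehicle or 3 mg/kg i.p. daily for 7 days. Ki67 staining of sections from various tissues with quantification of positive cells, n = 6; means ± SD, Student's t test. Daily weights, physical activity and serum chemistry were also monitored.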

For data set [19], the target named is Phosphatidylinositol 4-kinase beta (Homo sapiens) (UniProt Q9UBF8). Nature of the data set: Inhibition of PIK4CB (unknown origin) assessed as remaining activity at 1 uM by Kinome scan method relative to control.
Chain of Phosphatidylinositol 4-kinase beta (Homo sapiens) (Q9UBF8 2-816 limits assumed): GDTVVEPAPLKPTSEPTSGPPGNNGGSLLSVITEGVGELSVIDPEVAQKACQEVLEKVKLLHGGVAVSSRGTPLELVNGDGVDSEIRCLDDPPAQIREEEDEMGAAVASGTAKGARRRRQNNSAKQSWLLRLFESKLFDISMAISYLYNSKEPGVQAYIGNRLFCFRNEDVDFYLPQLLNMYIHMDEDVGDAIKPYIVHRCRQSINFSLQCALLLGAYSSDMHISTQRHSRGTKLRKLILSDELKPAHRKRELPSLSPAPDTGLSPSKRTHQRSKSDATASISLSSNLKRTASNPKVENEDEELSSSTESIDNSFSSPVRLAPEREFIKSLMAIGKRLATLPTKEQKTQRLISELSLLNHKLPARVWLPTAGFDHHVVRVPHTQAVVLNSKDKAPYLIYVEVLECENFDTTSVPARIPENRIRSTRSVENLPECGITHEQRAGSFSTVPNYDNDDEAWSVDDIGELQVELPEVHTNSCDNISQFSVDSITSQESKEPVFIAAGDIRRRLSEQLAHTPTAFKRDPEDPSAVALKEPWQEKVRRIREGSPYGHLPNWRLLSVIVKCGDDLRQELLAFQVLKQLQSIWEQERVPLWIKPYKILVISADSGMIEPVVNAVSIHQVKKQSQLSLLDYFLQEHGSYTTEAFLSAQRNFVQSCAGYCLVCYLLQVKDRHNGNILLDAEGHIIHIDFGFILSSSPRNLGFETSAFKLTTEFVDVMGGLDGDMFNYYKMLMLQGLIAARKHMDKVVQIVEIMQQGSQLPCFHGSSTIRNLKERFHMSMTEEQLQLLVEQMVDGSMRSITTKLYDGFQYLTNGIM
Data set [20] has as its target T1, Serine/threonine-protein kinase 4 (Homo sapiens, UniProt Q13043).
T1 sequence (Q13043 whole entry): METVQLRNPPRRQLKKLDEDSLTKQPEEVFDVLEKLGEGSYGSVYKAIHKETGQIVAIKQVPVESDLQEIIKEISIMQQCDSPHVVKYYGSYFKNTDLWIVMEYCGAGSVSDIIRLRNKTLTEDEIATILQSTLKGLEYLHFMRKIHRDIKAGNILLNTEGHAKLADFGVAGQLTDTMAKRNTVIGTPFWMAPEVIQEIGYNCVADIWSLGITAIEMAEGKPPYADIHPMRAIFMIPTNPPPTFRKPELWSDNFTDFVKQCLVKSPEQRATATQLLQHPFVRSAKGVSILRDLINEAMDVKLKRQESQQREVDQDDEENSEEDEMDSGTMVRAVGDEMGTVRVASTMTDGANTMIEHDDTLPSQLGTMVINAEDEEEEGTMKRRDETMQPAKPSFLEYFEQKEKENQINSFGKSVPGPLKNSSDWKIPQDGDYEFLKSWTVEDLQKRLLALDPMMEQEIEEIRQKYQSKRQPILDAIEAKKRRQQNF
Nature of the data set: Binding affinity to MST1 (unknown origin) assessed as dissociation constant.

Data set [21] deals with Mus musculus. Nature of the data set: Protection against APAP induced liver injury in mouse assessed as continual expansion of centrilobular necrotic lesions at 1 mg/kg, ip administered at 1.5 hrs by H&E staining. In kind it is functional, organism-based.
Data set [22] relates to Tyrosine-protein kinase ABL1 (Homo sapiens), P00519 [T315I]. In words: Inhibition of phosphorylated ABL1 T315I mutant (unknown origin) assessed as remaining activity at 1 uM by Kinome scan method relative to control.
In data set [23] the target is Cyclin-dependent kinase 3 (Homo sapiens) (UniProt Q00526). In words: Inhibition of CDK3 (unknown origin) assessed as remaining activity at 1 uM by Kinome scan method relative to control. Summed up: as §1
Data set [24] deals with Serine/threonine-protein kinase 3 (Homo sapiens) (UniProt Q13188). The settings on record: dose 100.0 µM.
Chain of Serine/threonine-protein kinase 3 (Homo sapiens) (Q13188 whole entry): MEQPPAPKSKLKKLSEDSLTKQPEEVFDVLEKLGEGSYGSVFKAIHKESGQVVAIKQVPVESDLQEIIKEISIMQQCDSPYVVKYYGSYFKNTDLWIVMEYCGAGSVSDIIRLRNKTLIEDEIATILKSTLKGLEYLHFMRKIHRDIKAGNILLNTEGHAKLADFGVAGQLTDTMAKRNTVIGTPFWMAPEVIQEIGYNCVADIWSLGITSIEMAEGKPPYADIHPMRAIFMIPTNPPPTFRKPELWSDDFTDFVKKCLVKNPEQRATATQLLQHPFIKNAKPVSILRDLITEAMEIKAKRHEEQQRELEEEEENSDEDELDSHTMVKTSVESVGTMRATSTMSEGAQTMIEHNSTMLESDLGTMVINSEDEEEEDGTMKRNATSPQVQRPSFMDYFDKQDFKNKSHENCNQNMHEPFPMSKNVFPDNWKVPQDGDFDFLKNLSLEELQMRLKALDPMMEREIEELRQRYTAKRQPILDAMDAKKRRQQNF

Chain of Myosin-IIIb (Homo sapiens) (Q8WXR4 whole entry): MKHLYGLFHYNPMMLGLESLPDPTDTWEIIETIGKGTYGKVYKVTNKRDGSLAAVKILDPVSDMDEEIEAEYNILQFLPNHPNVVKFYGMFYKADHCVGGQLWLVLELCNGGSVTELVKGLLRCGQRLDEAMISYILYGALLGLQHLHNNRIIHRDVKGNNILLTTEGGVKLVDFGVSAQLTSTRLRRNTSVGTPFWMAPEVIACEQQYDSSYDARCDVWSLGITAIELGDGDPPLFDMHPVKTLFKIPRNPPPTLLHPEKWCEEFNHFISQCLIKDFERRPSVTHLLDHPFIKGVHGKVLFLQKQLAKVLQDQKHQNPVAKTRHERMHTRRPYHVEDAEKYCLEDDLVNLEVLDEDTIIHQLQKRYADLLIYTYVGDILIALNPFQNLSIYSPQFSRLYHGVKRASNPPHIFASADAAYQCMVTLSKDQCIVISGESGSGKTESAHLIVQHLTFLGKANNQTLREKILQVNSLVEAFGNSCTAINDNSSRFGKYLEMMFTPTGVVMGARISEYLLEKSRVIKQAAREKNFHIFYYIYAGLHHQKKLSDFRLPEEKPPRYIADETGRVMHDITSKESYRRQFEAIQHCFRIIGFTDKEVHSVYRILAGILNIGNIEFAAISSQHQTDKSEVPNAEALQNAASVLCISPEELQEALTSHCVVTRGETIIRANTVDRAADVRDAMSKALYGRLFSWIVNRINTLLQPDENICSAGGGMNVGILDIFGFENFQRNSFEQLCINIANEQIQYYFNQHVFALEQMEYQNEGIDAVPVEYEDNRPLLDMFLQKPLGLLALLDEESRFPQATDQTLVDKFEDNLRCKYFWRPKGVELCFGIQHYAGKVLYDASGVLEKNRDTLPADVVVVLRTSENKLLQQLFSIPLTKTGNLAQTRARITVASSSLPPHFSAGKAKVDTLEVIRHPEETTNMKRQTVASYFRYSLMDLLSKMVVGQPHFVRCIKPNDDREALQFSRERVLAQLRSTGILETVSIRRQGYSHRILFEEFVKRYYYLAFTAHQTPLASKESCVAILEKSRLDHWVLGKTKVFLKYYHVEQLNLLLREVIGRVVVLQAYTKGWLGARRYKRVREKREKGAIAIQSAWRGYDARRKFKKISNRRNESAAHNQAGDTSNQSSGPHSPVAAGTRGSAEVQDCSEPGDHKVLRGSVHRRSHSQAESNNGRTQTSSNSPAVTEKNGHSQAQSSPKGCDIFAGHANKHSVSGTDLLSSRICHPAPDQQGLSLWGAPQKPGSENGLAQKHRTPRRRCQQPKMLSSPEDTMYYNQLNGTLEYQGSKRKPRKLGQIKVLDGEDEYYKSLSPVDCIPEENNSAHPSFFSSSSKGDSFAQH
Chain of Serine/threonine-protein kinase 3 (Q13188 whole entry D109A): as the sequence (Q13188 whole entry) above, with D109A counted along it
Chain of Casein kinase I isoform gamma-2 (Homo sapiens) (P78368 whole entry, looked up, canonical isoform): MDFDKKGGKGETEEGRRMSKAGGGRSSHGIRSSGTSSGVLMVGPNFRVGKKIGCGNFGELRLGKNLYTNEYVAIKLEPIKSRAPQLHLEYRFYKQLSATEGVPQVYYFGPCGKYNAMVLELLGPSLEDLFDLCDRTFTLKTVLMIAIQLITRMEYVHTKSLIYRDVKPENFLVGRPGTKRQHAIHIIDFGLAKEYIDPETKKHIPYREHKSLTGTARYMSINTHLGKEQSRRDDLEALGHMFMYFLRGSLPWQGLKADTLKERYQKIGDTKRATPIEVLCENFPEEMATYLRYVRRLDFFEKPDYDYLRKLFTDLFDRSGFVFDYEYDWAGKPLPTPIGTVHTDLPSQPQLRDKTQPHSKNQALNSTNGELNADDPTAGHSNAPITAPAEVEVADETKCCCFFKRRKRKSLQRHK

For orientation: IC50 means the point on the concentration scale where inhibition reaches its midpoint. The Kd is a measure of binding affinity in units of concentration. In the case of `CN1C(=O)c2sccc2N(C)c2nc(Nc3ccc(S(N)(=O)=O)cc3)ncc21`, the IC50 in data set [1] worked out at 1.04 µM; in data set [9], 0.254 µM. Also, the Activity was found to be 98% in [2]; 100% in [3]; 85% in data set [4]; 100% in [5]; 100% in [6]; 100% in [7]. In addition, the Activity in data set [8] was 96%; in data set [10], 2.6%; in data set [12], 97%; in data set [14], 86%; in data set [15] it was 97%; in data set [16], 100%. Further, the Activity in data set [17] was 81%; in [18] it was “Non-Toxic”; in [19], 65%; in data set [22], 1.6%; in data set [23], 100%. The outcome in the data set on Mus musculus [11] and in the data set on Mus musculus [21] was Active. For the same molecule, in the data set on Mus musculus [13], the result was inactive. Moreover, the dissociation constant Kd in data set [20] came out at 0.017 µM. Besides, in data set [24], the Tm came out at 62 °C.
